Inhibition data for one compound are collected here from ChEMBL document CHEMBL4321879, “Novel Class of Colony-Stimulating Factor 1 Receptor Kinase Inhibitors Based on an o-Aminopyridyl Alkynyl Scaffold as Potential Treatment for Inflammatory Disorders” (J Med Chem, 2020).

Data set [1] concerns the target Vascular endothelial growth factor receptor 2 (Homo sapiens) (UniProt P35968). The data set is described as follows: Inhibition of recombinant human VEGFR2 (D1-7) expressed in Spodoptera frugiperda insect cells at 1000 nM using poly (Glu, Tyr)4:1 as substrate measured after 1 hr by ELISA relative to control. Put shortly:
(§1)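 ELISA kinase assay: recombinant kinase added to wells precoated with poly(Glu,Tyr)4:1 and incubated with compound in reaction buffer containing 5 μM ATP, 37 °C for 1 h; wells then washed before antibody detection.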

Data set [2] deals with Vascular endothelial growth factor receptor 3 (Homo sapiens) (UniProt P35916). The data set is described as follows: Inhibition of recombinant VEGFR3 (unknown origin) at 100 nM using poly (Glu, Tyr)4:1 as substrate measured after 1 hr by ELISA relative to control. An outline of the steps: (§2)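 Recombinant kinase was incubated with compound in reaction buffer containing 5 μM ATP, in wells precoated with poly(Glu,Tyr) 4:1, for 1 h at 37 °C. Phosphorylation was detected by ELISA.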

For a further data set, the target named is c-KIT (Homo sapiens, UniProt P10721). Nature of the data set: Inhibition of recombinant human N-terminal GST-tagged c-KIT (544 to end residues) expressed in baculovirus infected Sf21 insect cells at 100 nM using poly (Glu, Tyr)4:1 as substrate measured after 1 hr by ELISA relative to control. The following applies: probe poly (Glu, Tyr)4:1. An outline of the steps:
as §2

Data set [3] deals with Insulin-like growth factor 1 receptor (Homo sapiens) (UniProt P08069). Nature of the data set: Inhibition of recombinant human N-terminal His6-tagged IGF1R (959 to end residues) expressed in baculovirus infected Sf21 insect cells at 100 nM using poly (Glu, Tyr)4:1 as substrate measured after 1 hr by ELISA relative to control. Put shortly: as §1

Structures are written as SMILES.

Chain of Vascular endothelial growth factor receptor 3 (Homo sapiens) (P35916 whole entry): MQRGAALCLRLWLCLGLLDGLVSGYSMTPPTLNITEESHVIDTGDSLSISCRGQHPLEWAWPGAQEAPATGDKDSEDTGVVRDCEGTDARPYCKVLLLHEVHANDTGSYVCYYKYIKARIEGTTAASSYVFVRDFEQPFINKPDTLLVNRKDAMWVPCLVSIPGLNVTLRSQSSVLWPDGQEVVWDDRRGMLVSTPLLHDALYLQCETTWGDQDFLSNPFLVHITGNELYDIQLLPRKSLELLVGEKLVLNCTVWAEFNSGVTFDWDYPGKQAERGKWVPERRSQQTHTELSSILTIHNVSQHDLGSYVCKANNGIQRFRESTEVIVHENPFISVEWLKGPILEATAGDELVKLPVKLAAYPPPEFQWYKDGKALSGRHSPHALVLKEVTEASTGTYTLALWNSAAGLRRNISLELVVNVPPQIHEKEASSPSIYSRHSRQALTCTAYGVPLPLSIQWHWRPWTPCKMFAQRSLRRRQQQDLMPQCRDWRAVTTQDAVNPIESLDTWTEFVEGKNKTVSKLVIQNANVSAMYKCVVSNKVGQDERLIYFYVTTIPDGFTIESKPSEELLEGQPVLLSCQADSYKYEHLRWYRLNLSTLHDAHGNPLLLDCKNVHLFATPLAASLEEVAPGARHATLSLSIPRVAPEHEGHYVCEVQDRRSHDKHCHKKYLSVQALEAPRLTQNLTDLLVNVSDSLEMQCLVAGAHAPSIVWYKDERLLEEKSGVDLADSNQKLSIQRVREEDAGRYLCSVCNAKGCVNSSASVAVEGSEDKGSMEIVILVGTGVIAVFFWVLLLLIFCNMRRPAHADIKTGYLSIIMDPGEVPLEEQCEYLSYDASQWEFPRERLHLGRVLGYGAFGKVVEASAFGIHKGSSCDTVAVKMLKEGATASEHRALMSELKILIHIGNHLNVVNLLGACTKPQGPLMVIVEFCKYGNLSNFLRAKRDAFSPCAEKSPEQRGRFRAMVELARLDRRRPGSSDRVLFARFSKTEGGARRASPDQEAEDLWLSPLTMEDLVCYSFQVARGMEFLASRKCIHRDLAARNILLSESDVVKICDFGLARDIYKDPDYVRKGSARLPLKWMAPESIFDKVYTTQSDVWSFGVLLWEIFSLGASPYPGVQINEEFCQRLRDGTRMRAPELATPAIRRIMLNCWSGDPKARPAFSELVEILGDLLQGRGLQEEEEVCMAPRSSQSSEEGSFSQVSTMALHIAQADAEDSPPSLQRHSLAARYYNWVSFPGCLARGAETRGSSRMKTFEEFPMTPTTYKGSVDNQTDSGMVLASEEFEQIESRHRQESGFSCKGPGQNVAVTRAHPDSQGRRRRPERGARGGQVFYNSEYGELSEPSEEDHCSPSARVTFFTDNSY
Chain of Vascular endothelial growth factor receptor 2 (Homo sapiens) (P35968 whole entry): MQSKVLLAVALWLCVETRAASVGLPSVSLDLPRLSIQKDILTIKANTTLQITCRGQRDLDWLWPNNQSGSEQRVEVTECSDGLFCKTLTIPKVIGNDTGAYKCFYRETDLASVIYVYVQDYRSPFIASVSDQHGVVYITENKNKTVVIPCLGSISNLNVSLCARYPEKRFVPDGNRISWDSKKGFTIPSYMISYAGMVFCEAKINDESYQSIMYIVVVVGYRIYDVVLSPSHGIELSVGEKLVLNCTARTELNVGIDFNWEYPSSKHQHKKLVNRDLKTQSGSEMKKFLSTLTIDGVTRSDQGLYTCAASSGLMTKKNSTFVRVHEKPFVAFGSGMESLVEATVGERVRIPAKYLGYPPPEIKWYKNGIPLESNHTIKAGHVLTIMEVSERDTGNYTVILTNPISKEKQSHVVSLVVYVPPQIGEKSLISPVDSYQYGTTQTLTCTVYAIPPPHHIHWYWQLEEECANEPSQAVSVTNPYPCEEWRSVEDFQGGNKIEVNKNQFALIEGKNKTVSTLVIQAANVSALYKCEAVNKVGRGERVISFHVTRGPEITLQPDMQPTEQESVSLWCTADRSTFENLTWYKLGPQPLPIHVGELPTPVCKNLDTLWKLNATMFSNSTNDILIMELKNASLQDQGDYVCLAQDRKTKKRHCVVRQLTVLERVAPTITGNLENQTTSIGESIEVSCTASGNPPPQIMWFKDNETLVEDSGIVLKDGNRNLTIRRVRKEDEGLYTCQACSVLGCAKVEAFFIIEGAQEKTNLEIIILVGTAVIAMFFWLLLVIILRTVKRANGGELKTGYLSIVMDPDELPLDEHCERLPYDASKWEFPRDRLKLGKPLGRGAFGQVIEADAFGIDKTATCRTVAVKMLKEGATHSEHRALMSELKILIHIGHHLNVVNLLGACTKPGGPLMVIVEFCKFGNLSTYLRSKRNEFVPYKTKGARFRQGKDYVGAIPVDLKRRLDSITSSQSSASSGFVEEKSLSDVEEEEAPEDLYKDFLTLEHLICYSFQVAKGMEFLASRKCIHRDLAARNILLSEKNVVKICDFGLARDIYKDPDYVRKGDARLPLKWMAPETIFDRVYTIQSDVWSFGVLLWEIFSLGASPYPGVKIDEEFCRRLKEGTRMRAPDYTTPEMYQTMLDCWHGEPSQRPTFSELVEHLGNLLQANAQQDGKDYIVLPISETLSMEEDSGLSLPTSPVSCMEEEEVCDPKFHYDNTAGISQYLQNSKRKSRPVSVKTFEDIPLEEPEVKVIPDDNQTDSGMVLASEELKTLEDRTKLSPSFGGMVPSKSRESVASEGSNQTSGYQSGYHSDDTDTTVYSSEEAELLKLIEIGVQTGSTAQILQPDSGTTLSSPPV
Chain of Insulin-like growth factor 1 receptor (Homo sapiens) (P08069 31-736 limits assumed): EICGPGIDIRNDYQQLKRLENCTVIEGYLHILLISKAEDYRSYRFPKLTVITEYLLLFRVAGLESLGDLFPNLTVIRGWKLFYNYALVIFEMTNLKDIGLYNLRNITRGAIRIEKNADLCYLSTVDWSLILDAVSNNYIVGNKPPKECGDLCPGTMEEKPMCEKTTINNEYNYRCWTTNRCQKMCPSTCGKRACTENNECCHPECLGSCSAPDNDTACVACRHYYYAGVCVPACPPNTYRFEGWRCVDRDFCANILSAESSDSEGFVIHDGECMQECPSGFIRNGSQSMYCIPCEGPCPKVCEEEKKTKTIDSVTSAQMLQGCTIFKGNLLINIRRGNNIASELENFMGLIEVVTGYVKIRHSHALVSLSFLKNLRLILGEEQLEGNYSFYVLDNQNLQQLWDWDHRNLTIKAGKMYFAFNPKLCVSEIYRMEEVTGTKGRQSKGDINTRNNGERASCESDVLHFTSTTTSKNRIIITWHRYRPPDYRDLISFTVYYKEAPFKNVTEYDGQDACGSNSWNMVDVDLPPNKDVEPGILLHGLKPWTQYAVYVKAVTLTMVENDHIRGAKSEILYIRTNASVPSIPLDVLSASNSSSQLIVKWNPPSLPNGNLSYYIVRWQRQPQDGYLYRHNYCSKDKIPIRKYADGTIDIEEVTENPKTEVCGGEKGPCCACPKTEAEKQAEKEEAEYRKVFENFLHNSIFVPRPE
Chain of Insulin-like growth factor 1 receptor (Homo sapiens) (P08069 741-1367 limits assumed): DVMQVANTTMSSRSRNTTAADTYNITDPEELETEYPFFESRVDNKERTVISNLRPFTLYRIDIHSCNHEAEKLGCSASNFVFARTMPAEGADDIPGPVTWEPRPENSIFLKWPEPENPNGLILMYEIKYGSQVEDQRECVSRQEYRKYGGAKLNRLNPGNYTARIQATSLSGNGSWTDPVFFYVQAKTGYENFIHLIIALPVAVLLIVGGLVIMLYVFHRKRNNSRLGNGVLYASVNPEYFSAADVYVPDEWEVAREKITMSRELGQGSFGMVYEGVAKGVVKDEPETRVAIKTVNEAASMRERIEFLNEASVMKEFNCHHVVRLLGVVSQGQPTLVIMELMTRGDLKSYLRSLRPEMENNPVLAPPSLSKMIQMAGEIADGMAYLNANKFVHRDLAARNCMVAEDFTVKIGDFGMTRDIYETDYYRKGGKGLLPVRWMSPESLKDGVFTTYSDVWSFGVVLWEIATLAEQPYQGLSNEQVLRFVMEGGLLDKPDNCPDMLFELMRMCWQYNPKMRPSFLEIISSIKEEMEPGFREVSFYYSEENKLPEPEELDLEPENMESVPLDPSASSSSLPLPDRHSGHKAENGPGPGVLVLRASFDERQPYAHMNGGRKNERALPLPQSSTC
Chain of c-KIT (P10721 whole entry): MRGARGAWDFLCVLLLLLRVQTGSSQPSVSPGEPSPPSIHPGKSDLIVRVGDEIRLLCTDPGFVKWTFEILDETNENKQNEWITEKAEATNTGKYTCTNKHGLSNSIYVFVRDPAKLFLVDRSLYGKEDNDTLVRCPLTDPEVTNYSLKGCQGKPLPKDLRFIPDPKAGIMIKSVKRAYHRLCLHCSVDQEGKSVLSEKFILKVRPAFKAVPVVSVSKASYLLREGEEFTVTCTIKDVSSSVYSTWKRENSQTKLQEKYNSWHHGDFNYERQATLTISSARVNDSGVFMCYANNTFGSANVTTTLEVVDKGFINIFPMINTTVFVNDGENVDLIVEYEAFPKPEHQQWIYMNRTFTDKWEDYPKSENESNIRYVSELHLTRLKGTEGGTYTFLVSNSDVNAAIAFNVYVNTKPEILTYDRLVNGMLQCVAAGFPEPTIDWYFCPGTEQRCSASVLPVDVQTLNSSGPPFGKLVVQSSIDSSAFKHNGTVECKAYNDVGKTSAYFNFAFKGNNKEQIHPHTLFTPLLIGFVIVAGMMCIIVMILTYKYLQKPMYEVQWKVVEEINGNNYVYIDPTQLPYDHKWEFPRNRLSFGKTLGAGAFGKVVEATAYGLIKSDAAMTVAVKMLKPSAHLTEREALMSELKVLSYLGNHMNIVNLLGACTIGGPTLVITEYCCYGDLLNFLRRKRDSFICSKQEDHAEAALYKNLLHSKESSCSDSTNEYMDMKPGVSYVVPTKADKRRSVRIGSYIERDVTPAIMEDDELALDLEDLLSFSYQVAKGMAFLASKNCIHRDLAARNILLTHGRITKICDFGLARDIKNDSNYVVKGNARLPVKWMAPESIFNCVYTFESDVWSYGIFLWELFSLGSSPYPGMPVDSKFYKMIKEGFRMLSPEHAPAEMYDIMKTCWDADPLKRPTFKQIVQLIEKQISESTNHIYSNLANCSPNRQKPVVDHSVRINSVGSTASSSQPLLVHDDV

Regarding `Cc1ccc(C(=O)Nc2ccc(Cl)cc2)cc1C#Cc1cc(-c2cnn(C)c2)cnc1N`, the inhibition was 95.5% in data set [1], 69.4% in data set [2] and 0% in data set [3]. Further, the inhibition at 1 h, 0.1 µM at c-KIT was 100%.
